Measurements taken from PMC10546156 (Journal for Immunotherapy of Cancer, 2023).

Test system: HLA-typed donor PBMC, CD8 T cells
Test: Immunogenicity assessment: tetramer/dextramer staining of donor T cells
Assay type: cell-based, human
Conditions: two C*07:01 healthy donor buffy coats, prior to or after sequential dextramer enrichment
Outline: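 Dextramers were assembled from UV-exchange MHC monomers. 1–3×10^8 PBMC were treated with 50 nM dasatinib plus FcR block (30 min, 37°C), then with 10 µg/mL dextramer pool (1 h, 4°C), and bead-enriched sequentially over two columns. Enriched cells were either surface-stained for flow cytometry with the whole sample acquired, or expanded 10–14 days (irradiated allogeneic feeders, anti-CD3/28, IL-2 300 IU/mL, IL-7/IL-15 5 ng/mL) before re-enrichment.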

_RRYS(ph)DPPTY_ [pMYO9B]
C*07:01 PP-CTL responses by dextramer pool: could not detect responses

_RRFS(ph)GTAVY_ [pZNF518A]
C*07:01 PP-CTL responses by dextramer pool: could not detect responses

_KRAS(ph)GQAFEL_ [pSTMN]
C*07:01 PP-CTL responses by dextramer pool: could not detect responses

_KRAS(ph)FAKSV_ [pWNK]
C*07:01 PP-CTL responses by dextramer pool: could not detect responses

_RRPS(ph)LLSEF_ [pNCOR]
C*07:01 PP-CTL responses by dextramer pool: could not detect responses

_HRYS(ph)TPHAF_ [pRAF1]
C*07:01 PP-CTL responses by dextramer pool: could not detect responses

_FRRS(ph)PTKSSL_ [pRBM14]
C*07:01 PP-CTL responses by dextramer pool: could not detect responses
